According to ChEMBL document CHEMBL1152495, “Synthesis and antimicrobial studies of novel methylene bridged benzisoxazolyl imidazo[2,1-b][1,3,4]thiadiazole derivatives” (2009):
In brackets after ≈: the same amount, converted by molar mass.

How the values were obtained:
Assay type in all cases: functional
[1] = test system: Escherichia coli; assay: Antibacterial activity against Escherichia coli ATCC 35218 after 24 hrs by agar well diffusion method; conditions: ATCC 35218, 24 h
Outline: (§1)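 Agar well diffusion on Mueller Hinton agar (20 mL per dish), seeded homogeneously with liquid bacterial culture by spread plating. Samples loaded directly into wells, dimethylformamide as solvent control, ampicillin as reference drug. Plates incubated at 37 °C for 24 h. All determinations done in triplicate.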

[2] = test system: Bacillus subtilis; assay: Antibacterial activity against Bacillus subtilis ATCC 6633 at 100 ug/ml after 24 hrs by agar well diffusion method; conditions: ATCC 6633, 24 h, read-out: IZ; outline: as §1
[3] = test system: Aspergillus fumigatus; assay: Antifungal activity against Aspergillus fumigatus at 100 ug/ml after 72 hrs by agar well diffusion method; conditions: read-out: IZ
Outline: (§2)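 Fungi grown on Potato Dextrose Agar (20 mL per dish), seeded homogeneously with liquid culture by spread plating. Samples loaded directly into agar wells, with dimethylformamide as solvent control and clotrimazole as reference drug. Plates incubated at 25 °C for 72 h, triplicate determinations.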

[4] = test system: Candida albicans; assay: Antifungal activity against Candida albicans after 72 hrs by agar well diffusion method; outline: as §2
[5] = test system: Bacillus subtilis; assay: Antibacterial activity against Bacillus subtilis ATCC 6633 after 24 hrs by agar well diffusion method; conditions: ATCC 6633, 24 h; outline: as §1
[6] = test system: Pseudomonas aeruginosa; assay: Antibacterial activity against Pseudomonas aeruginosa ATCC 10145 at 100 ug/ml after 24 hrs by agar well diffusion method; conditions: ATCC 10145, 24 h, read-out: IZ; outline: as §1
[7] = test system: Staphylococcus aureus; assay: Antibacterial activity against Staphylococcus aureus ATCC 25923 at 100 ug/ml after 24 hrs by agar well diffusion method; conditions: ATCC 25923, 24 h, read-out: IZ; outline: as §1
[8] = test system: Staphylococcus aureus; assay: Antibacterial activity against Staphylococcus aureus ATCC 25923 after 24 hrs by agar well diffusion method; conditions: ATCC 25923, 24 h; outline: as §1
[9] = test system: Pseudomonas aeruginosa; assay: Antibacterial activity against Pseudomonas aeruginosa ATCC 10145 after 24 hrs by agar well diffusion method; conditions: ATCC 10145, 24 h; outline: as §1
[10] = test system: Escherichia coli; assay: Antibacterial activity against Escherichia coli ATCC 35218 at 100 ug/ml after 24 hrs by agar well diffusion method; conditions: ATCC 35218, 24 h, read-out: IZ; outline: as §1
[11] = test system: Candida albicans; assay: Antifungal activity against Candida albicans at 100 ug/ml after 72 hrs by agar well diffusion method; conditions: read-out: IZ; outline: as §2
[12] = test system: Aspergillus fumigatus; assay: Antifungal activity against Aspergillus fumigatus after 72 hrs by agar well diffusion method; outline: as §2

| SMILES | MIC [1] | zone of inhibition at 100 µg/mL [2] | zone of inhibition at 100 µg/mL [3] | MIC [4] | MIC [5] | zone of inhibition at 100 µg/mL [6] | zone of inhibition at 100 µg/mL [7] | MIC [8] | MIC [9] | zone of inhibition at 100 µg/mL [10] | zone of inhibition at 100 µg/mL [11] | MIC [12] |
| --- | --- | --- | --- | --- | --- | --- | --- | --- | --- | --- | --- | --- |
| O=[N+]([O-])c1ccc(-c2nc3sc(Cc4noc5ccccc45)nn3c2Br)cc1 | 3.5 µg/mL (≈ 7.67 µM) | 12 mm | 8 mm | 4 µg/mL (≈ 8.77 µM) | 2.5 µg/mL (≈ 5.48 µM) | 11 mm | 11 mm | 2 µg/mL (≈ 4.38 µM) | 3 µg/mL (≈ 6.57 µM) | 10 mm | 9 mm | 4.5 µg/mL (≈ 9.86 µM) |
| COc1ccc(-c2nc3sc(Cc4noc5ccccc45)nn3c2SC#N)cc1 | 3 µg/mL (≈ 7.15 µM) | 15 mm | 16 mm | 2.5 µg/mL (≈ 5.96 µM) | 1 µg/mL (≈ 2.38 µM) | 19 mm | 9 mm | 2 µg/mL (≈ 4.77 µM) | 1.5 µg/mL (≈ 3.58 µM) | 13 mm | 20 mm | 2.5 µg/mL (≈ 5.96 µM) |
| O=Nc1c(-c2ccc([N+](=O)[O-])cc2)nc2sc(Cc3noc4ccccc34)nn12 | 3.5 µg/mL (≈ 8.61 µM) | 14 mm | 11 mm | 2.5 µg/mL (≈ 6.15 µM) | 1.5 µg/mL (≈ 3.69 µM) | 11 mm | 12 mm | 1.5 µg/mL (≈ 3.69 µM) | 3 µg/mL (≈ 7.38 µM) | 9 mm | 17 mm | 4 µg/mL (≈ 9.84 µM) |
| Clc1ccc(-c2cn3nc(Cc4noc5ccccc45)sc3n2)cc1 | 1.5 µg/mL (≈ 4.09 µM) | 17 mm | 16 mm | 3.5 µg/mL (≈ 9.54 µM) | 0.5 µg/mL (≈ 1.36 µM) | 12 mm | 12 mm | 2 µg/mL (≈ 5.45 µM) | 3 µg/mL (≈ 8.18 µM) | 18 mm | 11 mm | 1.5 µg/mL (≈ 4.09 µM) |
| O=Nc1c(-c2ccccc2)nc2sc(Cc3noc4ccccc34)nn12 | 3 µg/mL (≈ 8.3 µM) | 13 mm | 16 mm | 3.5 µg/mL (≈ 9.68 µM) | 2 µg/mL (≈ 5.53 µM) | 10 mm | 18 mm | 1 µg/mL (≈ 2.77 µM) | 3 µg/mL (≈ 8.3 µM) | 11 mm | 13 mm | 2.5 µg/mL (≈ 6.92 µM) |
| N#CSc1c(-c2ccc(Cl)cc2)nc2sc(Cc3noc4ccccc34)nn12 | 2 µg/mL (≈ 4.72 µM) | 17 mm | 11 mm | 3 µg/mL (≈ 7.08 µM) | 1 µg/mL (≈ 2.36 µM) | 19 mm | 18 mm | 1 µg/mL (≈ 2.36 µM) | 1.5 µg/mL (≈ 3.54 µM) | 16 mm | 15 mm | 4 µg/mL (≈ 9.44 µM) |
